Where two headings read alike, the source gives them in different places. One block for each compound: values may come before it.
What was measured:
pAkt [1] = conditions: patients, doses ≥ 16 mg; cited from earlier work
advanced solid tumors = type: in vivo, human
In short: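 Phase 1 dose-escalation patients with advanced solid tumours or NHL, oral 2–200 mg (QD, 3-weeks-on/1-week-off, or QW). Lesions imaged by CT or MRI at baseline, after cycles 1 and 2, then every two cycles. Tumour size linked to predicted %pAkt inhibition via growth/shrinkage model with sigmoid Ks. Individual PK and dosing records used, with individual or typical IC50. All doses fitted simultaneously.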

pAkt (serine 473) = type: in vivo, mice
Unbound fraction in mice = type: in vitro ADME; conditions: mouse, plasma
786-O cell line = conditions: in vitro, cancer cell lines; cited from earlier work
[2] = Mouse pharmacokinetic model; type: in vivo, mice
In short: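 Mean plasma concentration–time data from nude mice given single oral 1, 5 or 10 mg/kg (n = 27 per dose), taken from earlier work. Sampling pre-dose and at 0.083–24 h. Linear one-compartment model with first-order oral absorption fitted simultaneously across doses to estimate ka, CL/F and V/F, with RSE%.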

[3] = Unbound fraction in humans; type: in vitro ADME; conditions: human, plasma
[4] = system: 786-O human renal cell adenocarcinoma (RCC) xenografts; test: Integrated PK–PD–efficacy model, tumor volume in 786-O xenograft mice; type: in vivo; conditions: 786-O xenografts
In short: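 Female beige nude XID mice bearing subcutaneous 786-O tumour fragments. Grouped at 100–300 mm3 (mean 181 mm3). Dosed PO QD for 17 days in MCT (0.5% methylcellulose, 0.2% Tween 80), vehicle or 0.008–11 mg/kg, n = 6. Caliper volumes taken pre-dose and at 72–408 h. Inhibition predicted from mouse PK and PK–PD models. All groups fitted simultaneously to growth/shrinkage model with sigmoid Ks.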

[5] = Patient population pharmacokinetic model; type: in vivo, human
In short: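 Phase 1 3+3 dose-escalation patients. Single oral dose on day 1, 1-week washout, then QD, 3-weeks-on/1-week-off, or QW. Plasma sampled intensively in cycle 1 and pre-dose in later cycles. Assayed by LC–MS/MS (LLOQ 0.5 ng/mL). Two-compartment nonlinear mixed-effects model with first-order absorption, exponential IIV and proportional residual error, fitted in NONMEM.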

pAkt [6] = type: in vivo, human; conditions: patients
In short: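 Blood drawn pre-dose and 1, 3, 8 and 24 h post-dose on day 1 from phase 1 patients (n = 37). pAkt in platelet-rich plasma measured by MSD assay and expressed as % of baseline. Concentrations predicted from individual population-PK parameters. Indirect response model (inhibition of pAkt formation) fitted, with Imax and γ1 fixed at 1, proportional error and IIV on IC50.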

Gli mRNA = conditions: preclinical models of the hedgehog pathway; cited from earlier work
[7] = nude mice, single PO 1, 5 and 10 mg/kg, one-compartment model

fraction unbound (Unbound fraction in mice): 0.294
linearity of pharmacokinetics over the range of doses tested ([2]; mice, PO 1, 5 and 10 mg/kg): linear
absorption rate constant (ka), estimate (RSE%) [2, 7]: 1.1 (36.4%) h^−1
apparent volume of distribution after oral dosing (V/F), estimate (RSE%) [2, 7]: 1.13 (17.3%) L/kg
k el ([2]; nude, mouse, plasma, oral): 8.33e-05 s⁻¹
fraction unbound [3]: 0.388
k el ([5]; human, plasma, oral): 2.78e-05 s⁻¹
CL/F ([5]; human, plasma, po): 5.07 mL/min/kg
absorption lagged time estimate (RSE%) ([5]; patients, n = 146, oral dosing): 0.465 (0.43%) h
absorption rate constant (ka), population typical value (RSE%) ([5]; patients, n = 146, oral dosing): 3.35 (16.8%) h^−1
apparent intercompartmental clearance (CLd/F), population typical value (RSE%) ([5]; patients, n = 146, oral dosing): 5.93 (8.53%) L/h
apparent oral clearance (CL/F), population typical value (RSE%) ([5]; patients, n = 146, oral dosing, two-compartment model): 21.3 (4.28%) L/h
Structure (SMILES): Cc1c(CN2CCN(C(=O)[C@H](C)O)CC2)sc2c(N3CCOCC3)nc(-c3cnc(N)nc3)nc12 [apitolisib]
reduction in platelet-rich plasma PD markers, including pAkt (pAkt [1]): ≥ 90%
Kmax (maximum value of tumor shrinkage rate constant Ks) (advanced solid tumors; patients with advanced solid tumors): 0.0142 1/week
Kg (net tumor growth rate constant) (advanced solid tumors; patients with advanced solid tumors, 2–200 mg): 0.0097 1/week
KI50 (I where Ks is 50% of Kmax) (advanced solid tumors; patients, pAkt in surrogate plasma): 58.0 %pAKT inhibition
constant pAkt inhibition necessary to achieve tumor stasis (Ks = Kg) (advanced solid tumors; patients, platelet-rich plasma pAkt): 65%
pAkt reduction in tumor (pAkt (serine 473); 786-O tumor-bearing mice, single oral 0.3 mg/kg): very weak
duration of sustained pAkt suppression in tumor (pAkt (serine 473); 786-O tumor-bearing mice, single oral 3 mg/kg): 6 h
duration of sustained pAkt suppression in tumor (pAkt (serine 473); 786-O tumor-bearing mice, single oral 10 mg/kg): 12 h
effect on pAkt in tumors across doses (pAkt (serine 473); 786-O tumor-bearing mice, single oral 0.3, 3 and 10 mg/kg): dose-dependent decrease
kin (rate of biomarker production) (pAkt (serine 473); 786-O xenograft mice, tumor tissue pAkt): 88,698 %/h
Imax (maximum inhibition of %pAkt) (pAkt (serine 473); 786-O xenograft mice, fixed in model): 1 (fix)
kout (first-order rate constant describing biomarker loss) (pAkt (serine 473); 786-O xenograft mice, kout = kin/%pAkt(0), baseline 100%): 886.98 h⁻¹
responsiveness of 786-O cell line compared with other tumor types such as MCF-7 (786-O cell line): less responsive
Kmax (maximum value of tumor shrinkage rate constant Ks) [4]: 0.0194 h⁻¹
Kg (net tumor growth rate constant) ([4]; QD PO 17 days, 0.008–11 mg/kg): 0.0057 h⁻¹
KI50 (I where Ks is 50% of Kmax) ([4]; pAkt in tumor tissue): 67.2 %pAKT inhibition
constant pAkt inhibition necessary to achieve tumor stasis (Ks = Kg) ([4]; tumor tissue pAkt): 61%
body-weight-normalized apparent volume of the central compartment (V1/F) ([5]; patients, assuming reference body weight of 70 kg): 3.01 L/kg
kin (rate of biomarker production) (pAkt [6]; platelet-rich plasma pAkt): 88,699 %/h
effect on pAkt in plasma with increasing doses (pAkt [6]; platelet-rich plasma, 2–70 mg): dose-dependent decrease
peak suppression of the platelet pAkt (pAkt [6]; platelet-rich plasma, doses ≥ 12 mg): 90%
Imax (maximum inhibition of %pAkt) (pAkt [6]; fixed in model): 1 (fix)
kout (first-order rate constant describing biomarker loss) (pAkt [6]; kout = kin/%pAkt(0), baseline 100%): 886.99 h⁻¹

Structure (SMILES): CS(=O)(=O)c1ccc(C(=O)Nc2ccc(Cl)c(-c3ccccn3)c2)c(Cl)c1 [vismodegib]
minimum Gli mRNA inhibition needed for tumor growth inhibition (Gli mRNA): ~50%
